This note sets out measurements from ChEMBL document CHEMBL2375288, “Synthesis and pharmacokinetic profile of highly deuterated brecanavir analogs” (Eur J Med Chem, 2013).

The subject of data set [1] is Hepatocyte. Put plainly: Drug metabolism in human hepatocytes assessed as formation of -[2H]-(3R,3aS,6aR)-hexahydrofuro[2,3-b]furan-3-yl (2S,3R)-4-(1-(3,4-dihydroxyphenyl)-N-isobutylmethylsulfonamido)-3-hydroxy-1-(4-((2-methylthiazol-4-yl)methoxy)phenyl)butan-2-ylcarbamate at 10 uM after 4 hrs by LC/MS/MS analysis. The class given is ADME, cell-based.
Data set [2] deals with Hepatocyte. Kind of data set: Drug metabolism in rat hepatocytes assessed as formation of -[2H]-6-(5-((N-((2R,3S)-3-(((3R,3aS,6aR)-hexahydrofuro[2,3-b]furan-3-yloxy)carbonylamino)-2-hydroxy-4-(4-((2-methylthiazol-4-yl)methoxy)phenyl)butyl)-N-isobutylsulfamoyl)methyl)-2-methoxyphenoxy)-3,4,5-trihydroxytetrahydro-2H-pyran-2-carboxylic acid at 10 uM after 4 hrs by LC/MS/MS analysis. It counts as ADME, cell-based.

Data set [3] deals with Rattus norvegicus. Kind of data set: Dose-normalized AUC in rat at 0.25 mg/kg, iv. It counts as ADME, organism-based. Set-up: dose 0.25 mg/kg, route intravenous. The following applies: in vivo. In outline: (§1)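 Intravenous dosing at 0.25 mg/kg in fed rats, given as a solution in DMSO/solutol/mannitol (2.5/10/87.5).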
Data set [4] in a line: Half life in rat at 0.25 mg/kg, iv. The class given is ADME, organism-based. Set-up: dose 0.25 mg/kg, route intravenous. The settings on record: in vivo. The gist of the method:
as §1

Data set [5] can be described thus: Plasma clearance in rat at 0.25 mg/kg, iv. Also noted: dose 0.25 mg/kg, route intravenous. The class given is ADME, organism-based. The gist of the method: as §1
Data set [6] concerns Rattus norvegicus. Put plainly: Dose-normalized AUC in rat at 0.25 mg/kg, iv co-administered with 4 mg/kg of ritonavir. It counts as ADME, organism-based. The following applies: in vivo. In outline:
(§2)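 Fed rats received 0.25 mg/kg intravenously as a DMSO/solutol/mannitol (2.5/10/87.5) solution, with ritonavir co-administered at 4 mg/kg.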

Data set [7] is described as follows: Half life in rat at 0.25 mg/kg, iv co-administered with 4 mg/kg of ritonavir. It counts as ADME, organism-based. The following applies: in vivo. In outline: as §2
Data set [8] is described as follows: Plasma clearance in rat at 0.25 mg/kg, iv co-administered with 4 mg/kg of ritonavir. The class given is ADME, organism-based. In outline: as §2

One may read the half-life as how long it takes for the measured level to halve. By clearance is commonly meant the volume of plasma or blood freed of the substance per unit of time.

Regarding `[2H]C1([2H])Oc2ccc(S(=O)(=O)N(C[C@@]([2H])(O)[C@H](Cc3ccc(OC([2H])([2H])c4csc(C)n4)cc3)NC(=O)O[C@@]3([2H])CO[C@@]4([2H])OCC[C@H]43)C([2H])([2H])C([2H])(C([2H])([2H])[2H])C([2H])([2H])[2H])cc2O1`, the Stability result with Hepatocyte [1] and in the data set with Hepatocyte [2] was “Unstable” throughout. In the data set with Rattus norvegicus [3], this compound showed an AUC/dose of 64 ng·h/mL/mg. The half-life in data set [4] was 12 min. For the same compound, the clearance in data set [5] turned out to be 64 mL/min/kg.
`[2H]C1([2H])C[C@@H]2[C@H](O1)OC([2H])([2H])[C@]2([2H])OC(=O)N[C@@H](Cc1ccc(OC([2H])([2H])c2csc(C)n2)cc1)[C@]([2H])(O)CN(C([2H])([2H])C([2H])(C([2H])([2H])[2H])C([2H])([2H])[2H])S(=O)(=O)c1ccc2c(c1)OC([2H])([2H])O2`: in the data set on Rattus norvegicus [3], the AUC/dose was determined as 59 ng·h/mL/mg. In addition, the half-life in data set [4] was 12 min. The same compound yielded a clearance in data set [5] of 59 mL/min/kg.
Take `Cc1nc(COc2ccc(C[C@H](NC(=O)O[C@H]3CO[C@H]4OCC[C@H]43)[C@H](O)CN(CC(C)C)S(=O)(=O)c3ccc4c(c3)OCO4)cc2)cs1` [BRECANAVIR]: the AUC/dose came to 774 ng·h/mL/mg with Rattus norvegicus [6] and 66 ng·h/mL/mg with Rattus norvegicus [3]. Also, the half-life is 12 min in data set [4] and 132 min in data set [7]. The clearance in data set [8] amounted to 5.4 mL/min/kg; in data set [5], 65 mL/min/kg.
